Data published in ChEMBL document CHEMBL1155849, “Cadinane sesquiterpenes from the leaves of Eupatorium adenophorum” (J Nat Prod, 2008).

How the values were obtained:
Format in all cases: functional, cell-based
Bel-7402 = test: Cytotoxicity against human Bel7402 cells by MTT assay
How it was run: (§1)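 Cell proliferation was read out by MTT. The lines were HCT-8 (colon), Bel-7402 (hepatoma) and A2780 (ovarian), all of human origin. Values are reported as IC50.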

A2780 = test: Cytotoxicity against human A2780 cells by MTT assay; how it was run: as §1
HCT-8 = test: Cytotoxicity against human HCT8 cells by MTT assay; how it was run: as §1

| Structure (SMILES) | IC50 (Bel-7402) [µM] | IC50 (A2780) [µM] | IC50 (HCT-8) [µM] |
| --- | --- | --- | --- |
| CC1=C[C@H]2[C@@H](CC1)[C@H](C)C[C@H](O)[C@@]2(O)C(C)C | 1.7 | 1.7 | 2 |
| CC1=C[C@@H]2C3=C(C)COO[C@@]3(O)C[C@@H](C)[C@@H]2CC1=O | > 5 | > 5 | > 5 |
| CC1=C[C@@H]2C3=C(C)C(=O)O[C@H]3C[C@@H](C)[C@@H]2CC1=O | > 5 | > 5 | > 5 |
| CC1=C[C@@H]2C3=C(C)C(=O)O[C@]3([C@@]34C[C@@H](C)[C@@H]5CC(=O)C(C)=C[C@@H]5C3=C(C)C(=O)O4)C[C@@H](C)[C@@H]2CC1=O | > 5 | > 5 | > 5 |
